According to ChEMBL document CHEMBL1132258, “gamma-Aminobutyrate-A receptor modulation by 3-aryl-1-(arylsulfonyl)- 1,4,5,6-tetrahydropyridazines” (J Med Chem, 1999):
pIC50: −log10 of the molar value.

Assays:
[1] = biological target: GABA-A receptor; anion channel; experiment: In vitro binding affinity to the Gamma-aminobutyric acid A receptor complex in absence of GABA in rat cerebellum tissue; assay type: tissue-based
[2] = biological target: GABA-A receptor; anion channel; experiment: In vitro binding affinity to the Gamma-aminobutyric acid A receptor complex in presence of GABA in rat cerebellum tissue; assay type: tissue-based
[3] = biological target: T1, GABA-A receptor; anion channel (Rattus norvegicus) (UniProt O09028+P15431+P18506+P18508+P19969+P20236+P23574+P23576+P28471+P28473+P30191+P62813+P63079+P63138+Q91ZM7+Q9ES14); experiment: Ratio of IC50 in the presence and absence of GABA.; assay type: functional
Mus musculus [4] = experiment: In vivo suppression of pentylenetetrazole-induced convulsions by the compound at the mentioned dose of, 100, i.p. ( mg/kg); out of 6 tested animals; assay type: functional
In short: (§1)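 Mice were dosed ip with compound or vehicle (10 mL/kg). Pentylenetetrazole 85 mg/kg sc was given 1 h later. Mice were housed individually and watched for 30 min for clonic convulsions, scored present or absent. Results are reported as number convulsed over number tested.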

Mus musculus [5] = experiment: In vivo Horizontal screen test for motor impairment by the compound at the mentioned dose of 100, i.p. ( mg/kg); out of 6 tested animals; assay type: functional
In short: (§2)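 Mice were dosed ip with compound or vehicle (10 mL/kg). After 1 h, just before sc pentylenetetrazole, they were placed on an inverted horizontal screen. Passing meant climbing to the top side within 1 min. Results are reported as number passed over number tested.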

Mus musculus [6] = experiment: In vivo Horizontal screen test for motor impairment by the compound at the mentioned dose of 30, p.o. (mg/kg); out of 12 tested animals; assay type: functional
In short: (§3)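 Mice were dosed orally or ip (vehicle 10 mL/kg). At 1 h, just before PTZ, each was placed on an inverted horizontal screen and scored pass/fail for climbing to the top side within 1 min. Result given as number passed/number tested.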

Mus musculus [7] = experiment: In vivo Horizontal screen test for motor impairment by the compound at the mentioned dose of 30, i.p. (mg/kg); out of 11 tested animals; assay type: functional; in short: as §3
Mus musculus [8] = experiment: In vivo suppression of pentylenetetrazole-induced convulsions by the compound at the mentioned dose of, 10, i.p. (mg/kg); out of 12 tested animals; assay type: functional
In short: (§4)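 Mice received compound or vehicle (10 mL/kg) po or ip. After 1 h they got pentylenetetrazole 85 mg/kg sc. They were housed individually and observed 30 min for clonic convulsions (present/absent). Result given as number convulsed/number tested.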

Mus musculus [9] = experiment: In vivo Horizontal screen test for motor impairment by the compound at the mentioned dose of 1, i.p. ( mg/kg); out of 12 tested animals; assay type: functional; in short: as §3
Mus musculus [10] = experiment: In vivo suppression of pentylenetetrazole-induced convulsions by the compound at the mentioned dose of, 30, p.o. (mg/kg); out of 12 tested animals; assay type: functional; in short: as §4
Mus musculus [11] = experiment: In vivo suppression of pentylenetetrazole-induced convulsions by the compound at the mentioned dose of, 30, i.p. (mg/kg); out of 11 tested animals; assay type: functional; in short: as §4
Mus musculus [12] = experiment: In vivo suppression of pentylenetetrazole-induced convulsions by the compound at the mentioned dose of, 1, i.p. ( mg/kg); out of 12 tested animals; assay type: functional; in short: as §4
Mus musculus [13] = experiment: In vivo Horizontal screen test for motor impairment by the compound at the mentioned dose of 10, i.p. (mg/kg); out of 12 tested animals; assay type: functional; in short: as §3
Mus musculus [14] = experiment: In vivo suppression of pentylenetetrazole-induced convulsions by the compound at the mentioned dose of, 30, i.p. (mg/kg); out of 6 tested animals; assay type: functional; in short: as §4
Mus musculus [15] = experiment: In vivo Horizontal screen test for motor impairment by the compound at the mentioned dose of 30, i.p. (mg/kg); out of 6 tested animals; assay type: functional; in short: as §3
[16] = biological target: T1, GABA-A receptor; anion channel (Rattus norvegicus); experiment: Relative binding to GABA-A receptor in the presence and absence of GABA; assay type: functional
Mus musculus [17] = experiment: In vivo suppression of pentylenetetrazole-induced convulsions by the compound at the mentioned dose of, 10, i.p. (mg/kg); out of 6 tested animals; assay type: functional; in short: as §1
Mus musculus [18] = experiment: In vivo Horizontal screen test for motor impairment by the compound at the mentioned dose of 10, i.p. (mg/kg); out of 6 tested animals; assay type: functional; in short: as §2
Mus musculus [19] = experiment: In vivo suppression of pentylenetetrazole-induced convulsions by the compound at the mentioned dose of, 1, i.p. ( mg/kg); out of 6 tested animals; assay type: functional; in short: as §1
Mus musculus [20] = experiment: In vivo Horizontal screen test for motor impairment by the compound at the mentioned dose of 1, i.p. ( mg/kg); out of 6 tested animals; assay type: functional; in short: as §2

Compound | pIC50 [1] | pIC50 [2] | GS [3] | further results
CCCCc1ccc(C2=NN(S(=O)(=O)c3ccccc3)CCC2)cc1 | < 4.96 | 5.96 | 10 | Induced convulsion (Mus musculus [4]): 5 number convulsed; Horizontal screen (Mus musculus [5]): 4 number passed
CCCCc1ccc(C2=NN(P(=O)(OC)c3ccccc3)CCC2)cc1 (configuration not stated) | 5.70 | 6.30 | 4 | 
CCCCc1ccc(C2=NN(S(=O)(=O)c3ccc(Cl)cc3)CCC2)cc1 | < 4.96 | < 4.96 |  | 
CCCCc1ccc(C2=NN(S(=O)(=O)c3ccc(CCCC)cc3)CCC2)cc1 | < 4.96 | 6.68 | 52.4 | Horizontal screen (Mus musculus [6]): 12 number passed; Horizontal screen (Mus musculus [7]): 10 number passed; Induced convulsion (Mus musculus [8]): 8 number convulsed; Horizontal screen (Mus musculus [9]): 11 number passed; Induced convulsion (Mus musculus [10]): 12 number convulsed; Induced convulsion (Mus musculus [11]): 10 number convulsed; Induced convulsion (Mus musculus [12]): 9 number convulsed; Horizontal screen (Mus musculus [13]): 12 number passed
CCCCc1ccc(S(=O)(=O)N2CCCC(c3ccc(CC(C)C)cc3)=N2)cc1 | < 4.96 | < 4.96 |  | 
CC(C)c1ccc(C2=NN(S(=O)(=O)c3ccc(I)cc3)CCC2)cc1 | < 4.96 | 5.20 | 1.7 | 
CCCCc1ccc(S(=O)(=O)N2CCCC(c3ccc(CC)cc3)=N2)cc1 | 5.42 | 5.74 | 2.1 | 
CCCCc1ccc(C2=NN(S(=O)(=O)c3ccc(I)cc3)CCC2)cc1 | 5.00 | 6.11 |  | Induced convulsion (Mus musculus [14]): 6 number convulsed; Horizontal screen (Mus musculus [15]): 3 number passed; GABA shift [16]: 13.7
O=P(OC1CCCC1)(c1ccccc1)N1CCCC(c2ccc(Cl)c(Cl)c2)=N1 (configuration not stated) |  |  | 32.6 | 
CCCCc1ccc(C2=NN(P(=O)(OCC)c3ccccc3)CCC2)cc1 (configuration not stated) | 5.95 | 6.14 | 1.5 | Induced convulsion (Mus musculus [17]): 5 number convulsed; Horizontal screen (Mus musculus [18]): 5 number passed
CCOP(=O)(c1ccccc1)N1CCCC(c2ccc(Cl)c(Cl)c2)=N1 (configuration not stated) | 5.86 | 5.98 | 1.3 | Induced convulsion (Mus musculus [19]): 6 number convulsed; Horizontal screen (Mus musculus [20]): 5 number passed; Induced convulsion (Mus musculus [17]): 6 number convulsed; Horizontal screen (Mus musculus [18]): 5 number passed
CCc1ccc(C2=NN(S(=O)(=O)c3ccc(I)cc3)CCC2)cc1 | 5.00 | 6.05 | 11.1 | 
COP(=O)(c1ccccc1)N1CCCC(c2ccc(Br)cc2)=N1 (configuration not stated) | < 4.96 | < 4.96 |  | 
CCCCc1ccc(C2=NN(S(=O)(=O)c3ccc(C)cc3)CCC2)cc1 | < 4.96 | 5.66 | 5 | 
CC(C)Cc1ccc(C2=NN(S(=O)(=O)c3ccc(I)cc3)CCC2)cc1 | < 4.96 | < 4.96 |  | 
CCCCCCc1ccc(C2=NN(S(=O)(=O)c3ccc(I)cc3)CCC2)cc1 | < 4.96 | < 4.96 |  | 
COP(=O)(c1ccccc1)N1CCCC(c2ccc(Cl)c(C(F)(F)F)c2)=N1 (configuration not stated) | 5.08 | 5.18 | 1.3 | 
CCCCc1ccc(S(=O)(=O)N2CCCC(c3ccc(C(C)C)cc3)=N2)cc1 |  | 5.00 |  | 
COP(=O)(c1ccccc1)N1CCCC(c2ccc(F)cc2)=N1 (configuration not stated) | < 4.96 | 5.00 | 1.1 | 
CCOP(=O)(c1ccccc1)N1CCCC(c2ccc(F)cc2)=N1 (configuration not stated) | < 4.96 | 5.00 | 1.1 | 
CC(C)OP(=O)(c1ccccc1)N1CCCC(c2ccc(Cl)c(Cl)c2)=N1 (configuration not stated) | 5.00 | 5.85 | 7.1 | Induced convulsion (Mus musculus [4]): 4 number convulsed; Horizontal screen (Mus musculus [5]): 0 number passed
CCOP(=O)(c1ccccc1)N1CCCC(c2ccc(Cl)c(C(F)(F)F)c2)=N1 (configuration not stated) | 5.27 | 5.96 | 4.9 | 
COc1ccc(C2=NN(P(=O)(OC)c3ccccc3)CCC2)cc1 (configuration not stated) | < 4.96 | 5.19 | 1.7 | 
COP(=O)(c1ccccc1)N1CCCC(c2ccccc2)=N1 (configuration not stated) |  | < 4.96 |  | 
C[C@]12CC[C@@H](O)C[C@@H]1CC[C@@H]1[C@@H]2CC[C@]2(C)[C@@H](C(=O)CO)CC[C@@H]12 | 5.52 | 7.05 | 33.9 | 
CC(=O)[C@H]1CC[C@H]2[C@@H]3CC[C@H]4C[C@H](O)CC[C@]4(C)[C@H]3CC[C@]12C [BREXANOLONE] | 5.58 | 7.10 | 32.6 | 
